PostGolgi yeast = growth inhibition of a yeast mutant, post-Golgi transport screen. post-Golgi transport phenotypic cell assay. inhibition, % at 10 µM. actives 0.9% (n = 98,000). AID 739;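 also: yeast cells grown in 1536-well plates; yeast grown about 18 h at 30C before absorbance read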
PostGolgi ctrl = yeast control strain growth, post-Golgi counter-screen | efflux-deficient yeast background strain, growth absorbance A615, 16 h | inhibition, % at 10 µM | actives 5% (n = 98,000) | AID 738
tolC growth inh = blocks growth of E. coli BW25113 tolC mutant. OD615. actives 2.2% (n = 65,000). AID 573. growth inhibition, % at 10 µM (by protocol);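 active = growth inhibition at or above a cutoff equal to the mean over every tested compound plus 3 SD, cut at about 60% in these data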;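 also: growth measured after 20 h incubation at 37 °C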
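Signal: optical density read at 615 nm; Assay system: E. coli ΔtolC::kan strain BW25113; Times: 20 h incubation with compound, 37 °C; Dosing: 10 µM final, single dose.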
Ecoli WT expand = growth inhibitors of E. coli BW25113 wild type. actives 0.15% (n = 98,000). AID 710. growth inhibition, % at 100 µM. OD600 absorbance;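 active = growth inhibition above about 50% at one test dose, limit read from the data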;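 also: growth measured after 20 h incubation at 37 °C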
Large screens that a line does not name were inactive. Shown are actives, neighbours in structure and some others; about 6.3% of the full set was active somewhere. Rule as the data show it, unless noted: active = inhibition above about 30%; inactive = the rest.

Cc1cc(=O)n2c(C)n[nH]c2n1	none
C=CCOC(=O)C(C#N)c1nc2ccccc2nc1N1CCCC1 (stereo unspecified)	tolC growth inh 96
COc1ccc2c(=O)c3c(=O)n(Cc4ccco4)c(-c4ccccc4)nc3oc2c1	PostGolgi ctrl 58
CC(=O)Nc1nc(COc2ccccc2)cs1	none
COc1ccc(Sc2nnc(Cc3ccccc3)c3ccccc23)cc1	none (no result: tolC growth inh)
Cc1nn(Cc2ccccc2)c(C)c1NC(=O)c1cc(-c2ccco2)on1	none
Cc1ccc(/C(C#N)=C\c2cn(C)c3ccccc23)cc1	PostGolgi ctrl 34
CCCc1nc2sc3ccccc3c(=O)c2c(=O)n1Cc1ccco1	tolC growth inh 70
COc1ccccc1S(=O)(=O)Cc1ccc(C(=O)NCCN2CCCCCC2)o1	none
Cc1ccc(NS(=O)(=O)c2cc(C(=O)NCCSc3ccc(C)cc3)ccc2C)cc1	PostGolgi ctrl 36 (no result: tolC growth inh)
CCOC(=O)c1c(N2CCCCC2)c2ccccc2[nH]c1=O	none (no result: tolC growth inh)
CCOc1ccccc1N(CC(=O)Nc1ccc2c(c1)OCCO2)S(C)(=O)=O	PostGolgi ctrl 34
C/C(=N\NC(=O)c1cccc(S(=O)(=O)Nc2ccccc2Cl)c1)c1ccc(-n2ccnc2)cc1	none (no result: tolC growth inh)
Cc1c(C)n(C(=O)CSc2nc3ccccc3[nH]2)c2ccccc12	PostGolgi ctrl 31.4 (no result: tolC growth inh)
CCc1cc2cccc(C)c2nc1SCC(=O)NNC(=O)c1ccco1	PostGolgi ctrl 38 (no result: tolC growth inh)
Cc1nn(-c2ccccc2)c(C)c1C(=O)OCC(=O)N1CCN(S(=O)(=O)c2ccccc2)CC1	PostGolgi ctrl 96
Clc1ccc(-c2nnc3sc(Cc4cccs4)nn23)c(Cl)c1	PostGolgi ctrl 50
COc1ccc2nc(NC(=S)N(C)C)sc2c1	none (no result: tolC growth inh)
COc1ccccc1N1CCN(C2CCN(C(=O)c3cccs3)CC2)CC1	none
COCCNC(=O)COc1cccc(Oc2ccccc2)c1	PostGolgi ctrl 31
CCOc1ccc2cc(/C=C/C(=O)c3ccco3)c(Cl)nc2c1	none (no result: tolC growth inh)
Cc1ccc(N(CC(=O)Nc2ccc3c(c2)OCCO3)S(=O)(=O)c2c(C)noc2C)cc1	tolC growth inh 65
O=C1C(=O)N(Cc2ccco2)C(c2cccc(Cl)c2)/C1=C(\O)c1ccc2c(c1)OCCO2 (stereo unspecified)	tolC growth inh 70
CN=C1S/C(=C\c2cc(C)n(-c3ccccc3F)c2C)C(=O)N1C	none (no result: tolC growth inh)
CC(C)Cn1c(=O)c(C2=NS(=O)(=O)c3ccccc3N2)c(O)c2ccccc21	none (no result: PostGolgi yeast, PostGolgi ctrl, Ecoli WT expand)
COCCCN1C(=O)C(=O)/C(=C(/O)c2ccc(OC)cc2)C1c1cccc(OC)c1 (stereo unspecified)	PostGolgi ctrl 35
O=C1c2cnc3nc(SCc4cccc(Cl)c4)nn3c2CC2c3ccccc3CCN12 (stereo unspecified)	PostGolgi ctrl 42 (no result: tolC growth inh)
CCOC(=O)c1c(C)oc2c1c(C(c1cccnc1)N1CCCCC1)c(O)c1ccccc12 (stereo unspecified)	PostGolgi ctrl 53 (no result: tolC growth inh)
Oc1ccccc1NCC(O)Cn1ccc2ccccc21 (stereo unspecified)	PostGolgi ctrl 37
Cc1ccc(C(=O)Nc2nc(COc3ccccc3)cs2)s1	tolC growth inh 79.1
COc1ccccc1C1C(C#N)=C(N)N(c2cccnc2)C2=C1C(=O)CC(C)(C)C2 (stereo unspecified)	none (no result: tolC growth inh)
O=C1CC(N(CCc2ccccc2)C(=S)Nc2cc(Cl)ccc2Cl)C(=O)N1c1c(Cl)cccc1Cl (stereo unspecified)	none (no result: tolC growth inh)
Cc1ccccc1NC(=O)c1ccc(NC(=O)c2ccco2)cc1	none
O=C(O)C1CC=CCC1C(=O)Nc1ccc(S(=O)(=O)N2CCCc3ccccc32)cc1 (stereo unspecified)	tolC growth inh 61
COCCNC(=O)CSc1nc2ccccc2c(=O)n1CCCC(=O)NCc1ccccc1	none
CC(C)Oc1ccccc1C1CC(=O)Nc2cc3c(cc21)OCO3 (stereo unspecified)	PostGolgi ctrl 31
O=C(CCn1c(=O)c2ccccc2n(CC(=O)NC2CCCC2)c1=O)NCCc1ccc(Cl)cc1	none (no result: tolC growth inh)
CCN(CC)c1ccc(-c2nn3c(-c4ccccc4OC)nnc3s2)cc1	PostGolgi ctrl 43
O=C(CC1C(=O)N(c2ccccc2)C(=O)N1C1CCCCC1)Nc1ccccc1 (stereo unspecified)	none (no result: tolC growth inh)
CC(C)(C)NS(=O)(=O)c1ccc(NC(=O)C(Sc2ccccc2)c2ccccc2)cc1 (stereo unspecified)	none (no result: tolC growth inh)
COc1cc2c(C#N)c(N3CCCCC3)nc(N)c2c(N)n1	none
CC(C)(C)c1cnnn1-c1ccc(NC(=O)c2ccc3c(c2)OCO3)cc1	none
O=C(Cn1c(S(=O)(=O)Cc2ccccc2)nc2ccccc21)N1CCCCC1	PostGolgi ctrl 34.9
CCOC(=O)N1CCN(C(=O)Cc2ccc(C)cc2)CC1	none
COc1ccc(/C(O)=C2/C(=O)C(=O)N(CC3CCCO3)C2c2cccc(OC)c2)cc1 (stereo unspecified)	tolC growth inh 100
Clc1ccccc1CN(Cc1ccccc1)c1ncnc2nc[nH]c12	PostGolgi ctrl 52
CCOc1ccc(/C(O)=C2/C(=O)C(=O)N(CC3CCCO3)C2c2ccc(C)o2)cc1 (stereo unspecified)	none
CC(C)c1nnc(NC(=O)CCC(=O)NCc2cccs2)s1	none (no result: tolC growth inh)
Cc1ccc2cc(C(c3nnnn3CC3CCCO3)N3CCc4ccccc4C3)c(=O)[nH]c2c1 (stereo unspecified)	PostGolgi ctrl 42.2
Cc1cc2n(n1)C(c1ccco1)Nc1ccccc1-2 (stereo unspecified)	none
COc1ccccc1-c1nnc2sc(COc3ccccc3)nn12	none (no result: PostGolgi yeast, PostGolgi ctrl, Ecoli WT expand)
CCN(CC)C(=O)CN1C(=O)C2(OCC(C)(c3ccccc3)CO2)c2ccccc21 (stereo unspecified)	PostGolgi ctrl 31
C=CCn1c(-c2cccs2)nc2nc3ccccc3nc21	none
CCCc1nc(SCc2cccnc2)c2c(=O)n(C)c(=O)n(C)c2n1	none
Cc1ccc(-n2cc3c(-c4cccc(Br)c4)nnc(C)c3n2)cc1	PostGolgi yeast 99, PostGolgi ctrl 41 (no result: tolC growth inh)
O=C1[C@H]2[C@@H](C(=O)N1c1cccc3ccccc13)C1(C(=O)c3ccccc3C1=O)N1CCC[C@@H]21	none (no result: tolC growth inh)
COc1cccc(OC)c1Oc1ccc(C(F)(F)F)cn1	none
COc1ccc2cc(CN(CC3COCCO3)S(=O)(=O)c3ccc(Cl)cc3)c(=O)[nH]c2c1 (stereo unspecified)	none
Cc1cc(C)c2[nH]c(=O)c(CN(Cc3nnnn3C3CCCC3)C3CCCCC3)cc2c1	none
Cc1ccc(NS(=O)(=O)c2cc(C(=O)N3CCOCC3)ccc2C)cc1	PostGolgi yeast 48
CC(CCc1ccco1)NC(=O)CSc1cc(=O)n(C)c2ccccc12 (stereo unspecified)	none
O=S(=O)(c1ccccc1)N1N=C(c2cccs2)CC1c1ccc(Br)cc1 (stereo unspecified)	none (no result: tolC growth inh)
COc1ccc(N(C(=O)c2ccco2)S(=O)(=O)c2cccs2)cc1	none
CC(C)CNc1cc(=O)n(C)c(=O)n1C	PostGolgi ctrl 47.9
O=C(O)/C=C/c1cn(-c2ncc(C(F)(F)F)cc2Cl)c2ccccc12	none (no result: tolC growth inh)
CC(=O)c1ccc(-n2nncc2C(C)(C)C)cc1	PostGolgi ctrl 33.5
CCCCn1cnc2c(c1=O)c1nc3ccccc3nc1n2Cc1ccc2c(c1)OCO2	none (no result: PostGolgi yeast, PostGolgi ctrl, Ecoli WT expand)
CCOCCCNS(=O)(=O)c1ccc(-n2cnnn2)c(OC)c1	none (no result: tolC growth inh)
CC1CCN(C(=O)c2ccc(COc3ccccc3Cl)o2)CC1	tolC growth inh 87

High-throughput results (PubChem)
